In brackets after ≈: the same amount, converted by molar mass. Entries after “also recorded” stand apart in the source; their conditions may differ. One block for each molecule: values may come before it.
Columns and labels:
[1] = test system: loperamide-induced mouse model of constipation; test: Loperamide-induced constipation model in wild-type mice; type: in vivo; conditions: for Stool weight, pellet number and water content (3 hours): 10 mg/kg intraperitoneal, loperamide-treated wild-type mice; for Normalization of stool output as percent of the maximal CFTRact-J027 response: 0.5 mg/kg oral
Summary of the method: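 Female CD1 mice (8–10 wk) given loperamide 0.3 mg/kg IP. Test compound (0.1–10 mg/kg) or vehicle given IP at the same time, or orally 1 h before. Mice then housed singly in metabolic cages and stool collected for 3 h: total weight, pellet number, and water content after drying at 80°C for 24 h. Mean ± SEM; 6 mice per group, dose-response 4–6 per group.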

[2] = test system: chronic constipation patients; conditions: placebo 0.9; cited from earlier work
human wild-type CFTR = human wild-type CFTR (Homo sapiens, UniProt P13569); test: Short-circuit current in FRT cells expressing wild-type human CFTR; type: cell-based
Summary of the method: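 FRT cells stably expressing wild-type human CFTR grown on porous filters. Basolateral membrane permeabilized with 250 μg/mL amphotericin B. Apical side given a Cl⁻ gradient (65 mmol/L NaCl replaced by Na gluconate, 2 mmol/L CaCl2) against HEPES-buffered basolateral saline, pH 7.3, 37°C. Forskolin, test compound, then CFTRinh-172 (10 μmol/L) added. Concentration dependence: mean ± SEM, n = 3 cultures.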

ΔF508-CFTR = ΔF508-CFTR (Homo sapiens, UniProt P13569, DEL508-508); test: Short-circuit current in FRT cells expressing ΔF508-CFTR; type: cell-based; conditions: FRT cells expressing ΔF508-CFTR after overnight incubation with corrector VX-809
Summary of the method: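 Short-circuit current in FRT cells expressing ΔF508-CFTR, pre-corrected with 3 μmol/L VX-809 at 37°C for 24 h. Responses recorded to added forskolin, test compound and VX-770, with CFTRinh-172 (10 μmol/L) where indicated. Traces representative of 3 experiments.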

cAMP = test: GloSensor luminescence cAMP assay in FRT null cells; type: cell-based, rat; conditions: 5 μmol/L, 10 minutes
Summary of the method: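 FRT null cells stably transfected with a GloSensor cAMP plasmid, grown to confluence and washed 3× in PBS. Incubated 10 min with 5 μmol/L test compound, without or with forskolin (100 nmol/L). cAMP read by luminescence. Positive controls: forskolin 100 nmol/L and 20 μmol/L, forskolin plus IBMX 100 μmol/L. Mean ± SEM, n = 4–8.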

[3] = test system: cystic fibrosis mice (ΔF508 homozygous); type: in vivo, mouse; conditions: loperamide model; cystic fibrosis mice lacking functional CFTR
Summary of the method: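 ΔF508-homozygous cystic fibrosis mice run in the same loperamide protocol as wild-type mice (0.3 mg/kg IP, test compound or vehicle). Stool collected for 3 h in metabolic cages; weight, pellet number, and water content measured after drying at 80°C for 24 h. 3–6 mice per group.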

[4] = test system: loperamide-treated wild-type mice; test: Whole-gut transit time in loperamide-treated wild-type mice; type: in vivo, mouse; conditions: 10 mg/kg IP with loperamide at zero time
Summary of the method: (§1)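 Marker (200 μL; 5% Evans Blue, 5% gum Arabic) given by oral gavage at zero time. At the same time, loperamide (0.3 mg/kg) and test compound (10 mg/kg) or vehicle given IP, to wild-type or cystic fibrosis mice. Whole-gut transit time taken as the time the marker appears in stool.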

cystic fibrosis mice = test: Whole-gut transit time in cystic fibrosis mice; type: in vivo, mouse; conditions: 10 mg/kg IP
Summary of the method: as §1

[5] = test system: isolated mouse ileum and colon strips; test: Ex vivo contractility of isolated intestinal strips; conditions: added alone or in the presence of 10 μmol/L loperamide
[6] = test system: closed midjejunal loops in wild-type mice; test: Intestinal fluid secretion in closed midjejunal loops, wild-type mice; type: in vivo, mouse; conditions: 100 μg per loop, 90 minutes
Summary of the method: (§2)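 Mice fasted 24 h with 5% dextrose water only, then anaesthetised with isoflurane and kept at 36–38°C. Closed midjejunal loops (2–3 cm) tied off by sutures and injected with 100 μL vehicle or 100 μg test compound in vehicle. Incision closed and mice recovered. Loops removed at 90 min; loop weight/length taken as fluid secretion. 4 loops per group.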

[7] = test system: closed midjejunal loops in cystic fibrosis mice; test: Intestinal fluid secretion in closed midjejunal loops, cystic fibrosis mice; type: in vivo, mouse; conditions: 100 μg per loop, 90 minutes
Summary of the method: as §2

[8] = test system: closed midjejunal loops of cystic fibrosis mice; test: Intestinal fluid absorption in closed midjejunal loops, cystic fibrosis mice; type: in vivo, mouse; conditions: 100 μg per loop, 30 minutes
[9] = In vitro metabolic stability in mouse liver microsomes; type: in vitro ADME
Summary of the method: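 Test compound (5 μmol/L) incubated at 37°C for set times with mouse liver microsomes (1 mg protein/mL) in 100 mmol/L potassium phosphate with 1 mmol/L NADPH. Reaction chilled on ice and extracted with ice-cold ethyl acetate, then centrifuged. Supernatant dried, residue taken up in acetonitrile:water 3:1, and parent measured by LC-MS.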

[10] = Pharmacokinetics in mice after bolus IP or oral administration; type: in vivo, mouse
Summary of the method: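 Female CD1 mice dosed once with 10 mg/kg test compound in saline containing 5% DMSO and 10% Kolliphor HS 15, IP or orally. Blood taken by orbital puncture at 15, 30, 60, 150, 240 and 360 min, and plasma separated by centrifugation. Levels measured by LC-MS against calibration standards spiked into untreated mouse plasma. Mean ± SEM, 3 mice per group.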

FRT cells = test: In vitro cytotoxicity by Alamar Blue assay; type: cell-based, rat
Summary of the method: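 FRT cells exposed to 25 μmol/L test compound for 8 and 24 h, with viability read by Alamar Blue. Mean ± SEM, n = 3 cultures.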

[11] = 7-day oral toxicity study in mice; type: in vivo, mouse
Summary of the method: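 Mice received 10 mg/kg test compound or vehicle orally once daily for 7 days. One hour after the last dose, loperamide 0.3 mg/kg IP was given and stool was collected for 3 h. At 4 h after the last dose: complete blood count, serum chemistry, body weight and lung wet/dry weight ratio. Mean ± SEM, 5 mice per group.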

loperamide-treated mice = test: Efficacy in loperamide model after 7-day chronic oral administration; type: in vivo, mouse; conditions: 10 mg/kg orally for 7 days, loperamide 1 hour after final dose
Solubility limit = type: physicochemical
[12] = test system: constipation-predominant irritable bowel syndrome patients; conditions: cited from earlier work
[13] = 10 mg/kg orally once a day for 7 days
[14] = 10 mg/kg orally once per day for 7 days, mean ± SEM, 5 mice

Molecule: Cn1c(=O)c(-c2cc([N+](=O)[O-])ccc2N)nc2ccccc21 [inactive chemical analog of CFTRact-J027, 3-(2-amino-5-nitrophenyl)-1-(methyl)-2(1H)-quinoxalinone]
Stool weight, pellet number and water content (3 hours) [1]: not effective

Molecule: linaclotide [reference compound]
Normalization of stool output as percent of the maximal CFTRact-J027 response ([1]; loperamide-treated mice): 35% | CSBM per week [2]: ~2.5

CFTR activation at 3 μmol/L (human wild-type CFTR; FRT cells expressing wild-type CFTR, 3 μmol/L): nearly full activation | CFTR activation (short-circuit current) (human wild-type CFTR; FRT cells, wild-type CFTR, forskolin produced minimal further increase): fully activated CFTR | CFTR activation in the absence of forskolin (human wild-type CFTR; FRT cells, wild-type CFTR, no forskolin, data not shown): Little CFTR activation | Original compound remaining at 60 minutes ([9]; mouse liver microsomes, 60 minutes): 7% | half-life at 5 μmol/L ([9]; mouse, liver microsomes): ~21 min | half-life ([10]; female, CD1, mouse, serum, ip, 10 mg/kg): ~16 min | concentration at 30 minutes ([10]; female, CD1, mouse, serum, po, 10 mg/kg): 180 nM | Serum concentration at 150 minutes after IP administration ([10]; mice, 10 mg/kg IP, 150 minutes): undetectable | Blood levels after oral administration ([10]; mice, 10 mg/kg oral): less than 200 nmol/L | Serum concentration at other time points after oral administration ([10]; mice, 10 mg/kg oral, time points other than 30 minutes): undetectable | solubility (Solubility limit): ~25 µM (≈ 9.31 µg/mL)
Molecule: Nc1ccc([N+](=O)[O-])cc1-c1nc2ccccc2n(Cc2ccccc2)c1=O [CFTRact-J027, 3-(2-amino-5-nitrophenyl)-1-benzylquinoxalin-2(1H)-one]
Potentiation of ΔF508-CFTR (ΔF508-CFTR): only a weak potentiator; also recorded: substantially less potent than ivacaftor | Cellular cAMP, compound added alone (cAMP): does not increase cellular cAMP | Cellular cAMP, compound added together with forskolin (cAMP; with forskolin): does not increase cAMP further | Stool weight, pellet number and water content (3 hours) [1]: normalized each of the stool parameters | Stool output and water content, oral administration ([1]; 10 mg/kg oral 1 hour before loperamide, loperamide-treated mice): effective in normalizing stool output and water content | Stool output and water content in control mice, oral administration ([1]; 10 mg/kg oral, control mice): no effect | Stool output or water content in control mice ([1]; intraperitoneal, control (non-loperamide-treated) mice): did not affect stool output or water content | 50% effective dose, IP administration ([1]; loperamide model, intraperitoneal): 2 mg/kg | Stool output and water content in cystic fibrosis mice [3]: without effect | Whole-gut transit time [4]: normalized | Whole-gut transit time in cystic fibrosis mice (cystic fibrosis mice): no effect | Intestinal contraction [5]: no effect | Increase in loop weight/length ratio (fluid secretion) [6]: 140% | Loop fluid secretion in cystic fibrosis mice [7]: without effect | Intestinal fluid absorption [8]: did not affect intestinal fluid absorption | Oral bioavailability ([10]; mice, 10 mg/kg oral, 10 mg/kg): minimal bioavailability; also recorded: very low bioavailability | Non-cytotoxic concentration relative to EC50 for CFTR activation (FRT cells; 25 μmol/L versus EC50): more than 100 fold | Cytotoxicity (Alamar Blue) (FRT cells; 25 μmol/L, FRT cells, 8 and 24 hours): did not show cytotoxicity | Body weight [11, 13]: did not change body weight | Lung water content (lung wet/dry weight ratio) [11, 13]: normal lung water content | Major serum chemistry and blood parameters [11, 13]: did not affect the major serum chemistry and blood parameters | ALP level [11, 14]: 53 ± 2.5 U/L | ALT level [11, 14]: 44 ± 6 U/L | AST level [11, 14]: 105 ± 11 U/L | Albumin level [11, 14]: 2.9 ± 0.03 g/dL | BUN level [11, 14]: 18.4 ± 1.2 mg/dL | Bicarbonate level [11, 14]: 16 ± 1.7 mmol/L | CK level [11, 14]: 312 ± 62 U/L | Calcium level [11, 14]: 8.5 ± 0.04 mg/dL | Chloride level [11, 14]: 115 ± 1 mmol/L | Cholesterol level [11, 14]: 121 ± 6 mg/dL | Creatinine level [11, 14]: 0.2 ± 0 mg/dL | Globulin level [11, 14]: 2.2 ± 0.1 g/dL | Glucose level [11, 14]: 164 ± 6 mg/dL | Hemoglobin level [11, 14]: 12.8 ± 0.3 g/dL | Leukocyte level [11, 14]: 1.9 ± 0.5 10^3/μL | Phosphorus level [11, 14]: 6.8 ± 0.3 mg/dL | Potassium level [11, 14]: 4.4 ± 0.1 mmol/L | Sodium level [11, 14]: 151 ± 0.7 mmol/L | Thrombocyte level [11, 14]: 900 ± 48 10^3/μL | Total bilirubin level [11, 14]: 0.1 ± 0 mg/dL | Total protein level [11, 14]: 5.2 ± 0.1 g/dL | Stool output and water content after chronic administration (loperamide-treated mice): remained effective in normalizing stool output and water content

Molecule: CCCCC(F)(F)[C@@]1(O)CC[C@H]2[C@@H](CC(=O)[C@@H]2CCCCCCC(=O)O)O1 [lubiprostone, reference compound]
Normalization of stool output as percent of the maximal CFTRact-J027 response ([1]; loperamide-treated mice): 50% | Overall response rate [12]: approximately 13%

From article PMC4844355 (Cellular and Molecular Gastroenterology and Hepatology, 2016)
